The test system of test [1] is Human immunodeficiency virus 1. The test can be described thus: Ratio of EC50 for HIV-1 M1 harboring protease L10I, M46I, I64V, I84V, L90M, I93L mutant to EC50 for wild type HIV-1 3B. It counts as functional.
Test [2] concerns Human immunodeficiency virus 1. The test can be described thus: Antiviral activity against HIV-1 M2 harboring protease L10I, I13V, M46I, I50V, L63P, L76V mutant infected in human MT4 cells assessed as inhibition of viral replication after 3 days by GFP reporter gene assay. Conditions: Human immunodeficiency virus 1, M2, MT4, 72 h. It counts as functional, organism-based. The essentials: (§1)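 Cell-based replication assay in MT4 cells carrying an LTR-GFP readout (HIV tat drives GFP). Serial compound concentrations were mixed with cells at 150 000 cells/mL and 200 CCID50 of virus, incubated 3 days at 37 °C, 5% CO2. Percent inhibition per concentration gave dose-response curves for EC50/pEC50. Run in quadruplicate. Mock-infected parallel cultures at the same concentrations gave CC50.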
Background: A reporter such as luciferase makes a cellular process visible.

Test [3] concerns Human immunodeficiency virus 1. The test is described as follows: Antiviral activity against wild type HIV-1 3B infected in human MT4 cells assessed as inhibition of viral replication after 3 days by GFP reporter gene assay. It counts as functional, organism-based. The conditions noted are these: Human immunodeficiency virus 1, 3B, MT4, 72 h. The essentials:
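MT4 cells (150 000 cells/mL) were infected with wild-type HIV-1/LAI at 200 CCID50 across a compound concentration range. Plates were incubated 3 days at 37 °C and 5% CO2. Replication was read as GFP driven by HIV-tat binding LTR sequences. EC50 was taken from dose-response curves of percent inhibition, in quadruplicate. Mock-infected parallel cultures gave CC50 from reduced GFP.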

The subject of test [4] is Human immunodeficiency virus 1. The test can be described thus: Antiviral activity against HIV-1 M1 harboring protease L10I, M46I, I64V, I84V, L90M, I93L mutant infected in human MT4 cells assessed as inhibition of viral replication after 3 days by GFP reporter gene assay. It counts as functional, organism-based. Conditions: Human immunodeficiency virus 1, M1, MT4, 72 h. The method, boiled down:
as §1

For test [5], the system named is Human immunodeficiency virus 1. The test is described as follows: Antiviral activity against wild type HIV-1 3B infected in human MT4 cells assessed as inhibition of viral replication after 3 days by GFP reporter gene assay in presence of human serum. It counts as functional, organism-based. Conditions: Human immunodeficiency virus 1, 3B, MT4, 72 h.
The subject of test [6] is Human immunodeficiency virus 1. The test is described as follows: Ratio of EC50 for HIV-1 M3 harboring protease L10I, K20R, M36I, G48V, I62V, A71V, V82A, I93L mutant to EC50 for wild type HIV-1 3B. It counts as functional.
Test [7] concerns Human immunodeficiency virus 1. The test is described as follows: Antiviral activity against HIV-1 M3 harboring protease L10I, K20R, M36I, G48V, I62V, A71V, V82A, I93L mutant infected in human MT4 cells assessed as inhibition of viral replication after 3 days by GFP reporter gene assay. The conditions noted are these: Human immunodeficiency virus 1, M3, MT4, 72 h. It counts as functional, organism-based. The method, boiled down:
as §1

In test [8] the test system is Human immunodeficiency virus 1. The test is described as follows: Ratio of EC50 for HIV-1 M2 harboring protease L10I, I13V, M46I, I50V, L63P, L76V mutant to EC50 for wild type HIV-1 3B. It counts as functional.

Take `COc1ccc(S(=O)(=O)N(CC(C)C)C[C@@H](O)[C@H](Cc2ccccc2)NC(=O)O[C@H]2CO[C@H]3OC[C@H](OCC(=O)NCc4ccccc4)[C@H]32)cc1`: the “Ratio EC50” value is listed as 5.6 in test [1], 1.7 in test [6] and 7.5 in test [8]. For the same compound, the EC50 was 4.4 nM in test [2]; 0.6 nM in test [3]; 3.3 nM in test [4]; 4.6 nM in test [5]; 1 nM in test [7].

As for `CNc1nc2ccc(S(=O)(=O)N(CC(C)C)C[C@@H](O)[C@H](Cc3ccccc3)NC(=O)O[C@H]3CO[C@H]4OC[C@H](OCC(=O)NCc5ccccc5)[C@H]43)cc2o1`, the “Ratio EC50” value turned out to be 0.5 in test [1], 0.3 in test [6] and 0.6 in test [8]. In addition, the EC50 in test [2] was found to be 15.1 nM; in test [3], 25 nM; in test [4], 13.4 nM; in test [5], 102 nM; in test [7], 6.4 nM.

With `COc1ccc(S(=O)(=O)N(CC(C)C)C[C@@H](O)[C@H](Cc2ccccc2)NC(=O)O[C@H]2CO[C@H]3OC[C@H](OCC(=O)N(C)C)[C@H]32)cc1`, the “Ratio EC50” value in test [1] is listed as 1.8; in test [6], 0.8; in test [8], 3. In addition, the concentration for a half-maximal effect (EC50) in test [2] was determined as 11.5 nM; in test [3] it was 3.8 nM; in test [4] it was 7 nM; in test [5], 7 nM; in test [7] it was 2.9 nM.

Consider `CNc1nc2ccc(S(=O)(=O)N(CC(C)C)C[C@@H](O)[C@H](Cc3ccccc3)NC(=O)O[C@H]3CO[C@H]4OC[C@H](F)[C@H]43)cc2o1`, for which the “Ratio EC50” value in test [1] was 1.2; in test [6] it was 0.9; in test [8], 4.1. The EC50 in test [2] was found to be 2.8 nM; in test [3] it was 0.7 nM; in test [4] it was 0.8 nM; in test [5] it was 8.4 nM; in test [7] it was 0.7 nM.

For the compound `CNc1nc2ccc(S(=O)(=O)N(CC(C)C)C[C@@H](O)[C@H](Cc3ccccc3)NC(=O)O[C@H]3CO[C@H]4OC[C@H](OCCC(F)(F)F)[C@H]43)cc2o1`, the “Ratio EC50” value in test [1] turned out to be 1.9; in test [6], 1.6; in test [8], 5.9. Also, the EC50 amounted to 2.8 nM in test [2]; 0.5 nM in test [3]; 0.9 nM in test [4]; 8.2 nM in test [5]; 0.8 nM in test [7].

As for `CC(C)CN(C[C@@H](O)[C@H](Cc1ccccc1)NC(=O)O[C@H]1CO[C@H]2OC[C@H](OCC(=O)NCc3ccccc3)[C@H]21)S(=O)(=O)c1ccc(N)cc1`, the “Ratio EC50” value in test [1] came to 0.7; in test [6] it was 0.6; in test [8] it was 2.2. The EC50 turned out to be 35.2 nM in test [2]; 16 nM in test [3]; 10.8 nM in test [4]; 93.5 nM in test [5]; 9.3 nM in test [7].

Turning to `C=C(F)CO[C@H]1CO[C@@H]2OC[C@H](OC(=O)N[C@@H](Cc3ccccc3)[C@H](O)CN(CC(C)C)S(=O)(=O)c3ccc4nc(NC)oc4c3)[C@@H]21`, the “Ratio EC50” value in test [1] turned out to be 1.2; in test [6], 1.4; in test [8] it was 6.1. Also, the EC50 in test [2] came out at 2.3 nM; in test [3], 0.4 nM; in test [4], 0.8 nM; in test [5], 2.2 nM; in test [7], 0.5 nM.

Turning to `CNC(=O)CO[C@H]1CO[C@@H]2OC[C@H](OC(=O)N[C@@H](Cc3ccccc3)[C@H](O)CN(CC(C)C)S(=O)(=O)c3ccc(OC)cc3)[C@@H]21`, the “Ratio EC50” value in test [1] came to 2.1; in test [6] it was 1.2; in test [8] it was 2.3. Moreover, the EC50 in test [2] came out at 15.7 nM; in test [3], 6.9 nM; in test [4], 14.3 nM; in test [5], 16.1 nM; in test [7], 8.3 nM.

`CC(C)CN(C[C@@H](O)[C@H](Cc1ccccc1)NC(=O)O[C@H]1CO[C@H]2OC[C@H](Cl)[C@H]21)S(=O)(=O)c1ccc(N)cc1`: the entries for the “Ratio EC50” value in test [1], in test [6] and in test [8] were 7.5, 4 and 85, respectively. Further, the EC50 stood at 31.6 nM in test [2]; 0.4 nM in test [3]; 2.8 nM in test [4]; 4.6 nM in test [5]; 1.5 nM in test [7].

Regarding `CC(C)CN(C[C@@H](O)[C@H](Cc1ccccc1)NC(=O)O[C@H]1CO[C@H]2OC[C@H](OC(=O)NCc3ccccc3)[C@H]21)S(=O)(=O)c1ccc(N)cc1`, the “Ratio EC50” value in test [1] was 3.2; in test [6], 0.9; in test [8], 22. For the same compound, the EC50 in test [2] was determined as 124 nM; in test [3], 5.8 nM; in test [4], 15.5 nM; in test [5], 30.4 nM; in test [7], 5.2 nM.

As to `CC(C)CN(C[C@@H](O)[C@H](Cc1ccccc1)NC(=O)O[C@H]1CO[C@H]2OC[C@H](NC(=O)OCc3ccccc3)[C@H]21)S(=O)(=O)c1ccc(N)cc1`, the “Ratio EC50” value in test [1] was determined as 1.1; in test [6], 0.4; in test [8], 16. For the same compound, the EC50 in test [2] amounted to 82.5 nM; in test [3] it was 5 nM; in test [4], 5.7 nM; in test [5] it was 35.2 nM; in test [7], 1.8 nM.

Take `CNc1nc2ccc(S(=O)(=O)N(CC(C)C)C[C@@H](O)[C@H](Cc3ccccc3)NC(=O)O[C@H]3CO[C@H]4OC[C@H](NC(=O)OCc5ccccc5)[C@H]43)cc2o1`: the “Ratio EC50” value in test [1] came to 0.6; in test [6], 0.3; in test [8], 2. Further, the EC50 in test [2] came out at 7.5 nM; in test [3] it was 3.8 nM; in test [4], 2.4 nM; in test [5], 16.6 nM; in test [7], 1 nM.

Regarding `CNC(=O)CO[C@H]1CO[C@@H]2OC[C@H](OC(=O)N[C@@H](Cc3ccccc3)[C@H](O)CN(CC(C)C)S(=O)(=O)c3ccc4nc(NC)oc4c3)[C@@H]21`, the figures for the “Ratio EC50” value in test [1], in test [6] and in test [8] were 0.3, 0.1 and 0.4, respectively. Also, the EC50 amounted to 204 nM in test [2]; 460 nM in test [3]; 151 nM in test [4]; 376 nM in test [5]; 68.5 nM in test [7].

As for `CNc1nc2ccc(S(=O)(=O)N(CC(C)C)C[C@@H](O)[C@H](Cc3ccccc3)NC(=O)O[C@H]3CO[C@H]4OC[C@H](Cl)[C@H]43)cc2o1`, the figures for the “Ratio EC50” value in test [1], in test [6] and in test [8] were 1.6, 1.6 and 4.6, respectively. In addition, the EC50 in test [2] came out at 2.1 nM; in test [3], 0.5 nM; in test [4] it was 0.7 nM; in test [5], 4.2 nM; in test [7], 0.7 nM.

Take `CNc1nc2ccc(S(=O)(=O)N(CC(C)C)C[C@@H](O)[C@H](Cc3ccccc3)NC(=O)O[C@H]3CO[C@H]4OC[C@H](OC(=O)NCc5ccccc5)[C@H]43)cc2o1`: the results for the “Ratio EC50” value in test [1], in test [6] and in test [8] were 1.2, 0.7 and 2.4, respectively. Further, the EC50 came to 13.9 nM in test [2]; 5.8 nM in test [3]; 7.2 nM in test [4]; 26.7 nM in test [5]; 4 nM in test [7].

`CNc1nc2ccc(S(=O)(=O)N(CC(C)C)C[C@@H](O)[C@H](Cc3ccccc3)NC(=O)O[C@H]3CO[C@H]4OC[C@H](OCC(=O)N(C)C)[C@H]43)cc2o1`: the “Ratio EC50” value was 0.4 in test [1], 0.2 in test [6] and 0.3 in test [8]. In addition, the EC50 in test [2] turned out to be 83.8 nM; in test [3], 249 nM; in test [4], 102 nM; in test [5], 243 nM; in test [7], 50.4 nM.

On to `COc1ccc(S(=O)(=O)N(CC(C)C)C[C@@H](O)[C@H](Cc2ccccc2)NC(=O)O[C@H]2CO[C@H]3OC[C@H](O)[C@H]32)cc1`, for which the “Ratio EC50” value in test [1] is reported as 1.1; in test [6], 0.2; in test [8], 1. For the same compound, the EC50 in test [2] stood at 6.7 nM; in test [3] it was 6.5 nM; in test [4] it was 6.9 nM; in test [5] it was 12.4 nM; in test [7], 1.6 nM.

Usually EC50 stands for the concentration needed to bring the measured effect to its halfway point.
